# From ChEMBL document CHEMBL3352233, “N-[6-(4-butanoyl-5-methyl-1H-pyrazol-1-yl)pyridazin-3-yl]-5-chloro-1-[2-(4-methylpiperazin-1-yl)-2-oxoethyl]-1H-indole-3-carboxamide (SAR216471), a novel intravenous and oral, reversible, and directly acting P2Y12 antagonist” (J Med Chem, 2014)
# Active and inactive are the calls of the source. The calls are words filed in the database; no cut-off is given here.
# What was measured:
# [1] = (§1) Metabolic stability in human liver microsomes assessed as compound metabolism after 20 mins incubation in presence of 1 mM NADPH; type: ADME; conditions: liver microsomes, read-out: Drug metabolism
# Outline: (§2)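 Hepatic microsomal fractions are incubated with compound for 20 min with 1 mM NADPH. Result is reported as % metabolized, i.e. 100 minus % unchanged compound.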
# [2] = (§3) Metabolic stability in rat liver microsomes assessed as compound metabolism after 20 mins incubation in presence of 1 mM NADPH; type: ADME; conditions: liver microsomes, read-out: Drug metabolism; outline: as §2
# [3] = Solubility in water at final pH; type: physicochemical
# P2Y purinoceptor 12 = P2Y purinoceptor 12 (Homo sapiens, UniProt Q9H244); assay: Displacement of [33P]2MeS-ADP from P2Y12 receptor (unknown origin) transfected in CHO cells after 30 mins by scintillation counting analysis; type: cell-based
# Outline: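 P2Y12-expressing CHO cells (35 × 10³/sample) in PBS with 1 mM EDTA and 0.2% BSA are exposed to compound for 30 min. [³³P]2-MeS-ADP (0.16 nM) is then added for 15 min at 20 °C, in triplicate. Filtration separates free from bound ligand, followed by scintillation counting. Nonspecific binding uses 1 mM unlabeled ADP. IC50 comes from a four-parameter logistic fit with asymptotes fixed at 0 and 100. n = 2.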
# [4] = Permeability across human Caco2 cells; type: ADME, cell-based; conditions: for Papp: Caco-2, read-out: permeability; for permeability: Caco-2
# Outline: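 Permeation is measured across a Caco2 cell monolayer and reported in 10⁻⁷ cm·s⁻¹.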
# Rattus norvegicus [5] = assay: Ex vivo inhibition of platelet aggregation in Sprague-Dawley rat at 10 mg/kg, po after 6 hrs; type: functional; conditions: for inhibition in vivo at 10 mg/kg: Rattus norvegicus, Sprague-Dawley, po, 6 h; for inhibition (INH): 10 mg/kg
# Outline: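 Time-course study in Sprague−Dawley rats after a 10 mg/kg oral dose in glucose/Cremophor/glycofurol vehicle. Aortic citrated blood is sampled at intervals over the hours after dosing. PRP is prepared at 300g for 5 min. ADP-induced aggregation is measured as the 6-min absorbance AUC and reported as % inhibition.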
# Rattus norvegicus [6] = assay: Ex vivo inhibition of platelet aggregation in Sprague-Dawley rat at 10 mg/kg, po after 2 hrs; type: functional; conditions: for inhibition in vivo at 10 mg/kg: Rattus norvegicus, Sprague-Dawley, po, 2 h; for inhibition (INH): 10 mg/kg
# Outline: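 Male Sprague−Dawley rats (250−300 g), 6 per batch, are dosed by stomach tube at 10 mL/kg of a 1 mg/mL solution in 5% glucose water containing 5% Cremophor and 3% glycofurol. At 2 h, aortic blood is drawn into 3.8% citrate (1:9) under pentobarbital. PRP is prepared at 300g for 5 min. ADP aggregation is read as the 6-min absorbance AUC and expressed as % inhibition.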
# Liver microsome [7] = assay: as §3; type: ADME; conditions: microsomes, 20 min; outline: as §2
# [8] = Metabolic stability in mouse liver microsomes assessed as compound metabolism after 20 mins incubation in presence of 1 mM NADPH; type: ADME; conditions: read-out: Drug metabolism
# Outline: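 Compound incubated with mouse hepatic microsomal fractions for 20 min with 1 mM NADPH. Read-out is % metabolism, meaning 100 minus % unchanged compound.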
# Hepatocyte [9] = assay: Intrinsic metabolic clearance in human hepatocytes measured per 10^6 cells after 24 hrs; type: ADME, cell-based
# Outline: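 Human hepatocytes incubated with compound for 24 h to measure in vitro metabolism. Clearance reported in mL·h⁻¹·(10⁶ hepatocytes)⁻¹.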
# Hepatocyte [10] = assay: Intrinsic metabolic clearance in human hepatocytes measured assessed as CYP3A4 contribution per 10^6 cells after 24 hrs; type: ADME, cell-based
# Liver microsome [11] = assay: as §1; type: ADME; conditions: microsomes, 20 min; outline: as §2
# Rattus norvegicus [12] = assay: Ex vivo inhibition of platelet aggregation in po dosed Sprague-Dawley rat after 2 hrs; type: functional
# Outline: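 Oral gavage in male Sprague−Dawley rats (250−300 g, 6 per batch), vehicle 5% glucose water with 5% Cremophor and 3% glycofurol. Blood is collected 2 h after dosing from the abdominal aorta into 3.8% citrate under pentobarbital. PRP is prepared at 300g for 5 min. ADP-induced aggregation is quantified as the 6-min absorbance AUC, given as % inhibition.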
# Rattus norvegicus [13] = assay: Ex vivo inhibition of platelet aggregation in Sprague-Dawley rat at 1 mg/kg, iv after 30 mins; type: functional; conditions: 0.5 h
# Outline: (§4)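 Male Sprague−Dawley rats (250−300 g) receive compound iv. At 30 min, under pentobarbital anesthesia, blood is taken from the abdominal aorta into 3.8% citrate (1:9). PRP is prepared at 300g for 5 min. ADP-induced aggregation is measured, using the area under the absorbance curve over 6 min, and expressed as % inhibition.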
# Rattus norvegicus [14] = assay: Ex vivo inhibition of platelet aggregation in Sprague-Dawley rat at 3 mg/kg, iv after 30 mins; type: functional; conditions: 0.5 h; outline: as §4
# Rattus norvegicus [15] = assay: Ex vivo inhibition of platelet aggregation in Sprague-Dawley rat at 10 mg/kg, iv after 30 mins; type: functional; conditions: 0.5 h; outline: as §4
# Rattus norvegicus [16] = assay: Toxicity in rat assessed as damaged organ at 30 mg/kg, po after 7 days; type: organism-based; set-up: dose 30 mg/kg, route oral; conditions: in vivo, 168 h
# Outline: (§5)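 Rats are dosed daily for 7 days, orally (30 and 100 mg/kg) or iv (3 and 10 mg/kg). Target organs are examined for damage. Plasma AUC(0−24) is compared between day 1 and day 7.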
# Rattus norvegicus [17] = assay: Toxicity in rat assessed as damaged organ at 100 mg/kg, po after 7 days; type: organism-based; set-up: dose 100 mg/kg, route oral; conditions: in vivo, 168 h; outline: as §5
# Rattus norvegicus [18] = assay: Toxicity in rat assessed as damaged organ at 3 mg/kg, iv after 7 days; type: organism-based; set-up: dose 3 mg/kg, route intravenous; conditions: in vivo, 168 h; outline: as §5
# Rattus norvegicus [19] = assay: Toxicity in rat assessed as damaged organ at 10 mg/kg, iv after 7 days; type: organism-based; set-up: dose 10 mg/kg, route intravenous; conditions: in vivo, 168 h; outline: as §5
# Canis familiaris [20] = assay: Toxicity in conscious telemetered mongrel dog assessed as hemodynamic effect at 100 mg/kg, po after 24 hrs; type: organism-based, Canis lupus familiaris; set-up: dose 100 mg/kg, route oral; conditions: in vivo
# Canis familiaris [21] = assay: Toxicity in conscious telemetered mongrel dog assessed as electrocardiographic effect at 100 mg/kg, po after 24 hrs; type: organism-based, Canis lupus familiaris; set-up: dose 100 mg/kg, route oral; conditions: in vivo
# Canis familiaris [22] = assay: Toxicity in conscious telemetered mongrel dog assessed as body temperature at 100 mg/kg, po after 24 hrs; type: organism-based, Canis lupus familiaris; set-up: dose 100 mg/kg, route oral; conditions: in vivo
# [23] = Plasma concentration in conscious telemetered mongrel dog at 100 mg/kg, po after 4 hrs; type: ADME, organism-based, Canis lupus familiaris; set-up: dose 100 mg/kg, route oral
# Rattus norvegicus [24] = assay: Ex vivo inhibition of platelet aggregation in Sprague-Dawley rat at 30 mg/kg, po after 2 hrs
# Rattus norvegicus [25] = assay: Ex vivo inhibition of platelet aggregation in Sprague-Dawley rat at 0.1 mg/kg, iv after 5 mins
# Rattus norvegicus [26] = assay: Ex vivo inhibition of platelet aggregation in Sprague-Dawley rat at 0.3 mg/kg, iv after 5 mins
# Rattus norvegicus [27] = assay: Ratio of AUC (0 to 24 hrs) in rat dosed as 7 day repeated administration to AUC (0 to 24 hrs) in rat administered as single dose; conditions: in vivo
# P2Y purinoceptor 12, sequence (Q9H244 whole entry): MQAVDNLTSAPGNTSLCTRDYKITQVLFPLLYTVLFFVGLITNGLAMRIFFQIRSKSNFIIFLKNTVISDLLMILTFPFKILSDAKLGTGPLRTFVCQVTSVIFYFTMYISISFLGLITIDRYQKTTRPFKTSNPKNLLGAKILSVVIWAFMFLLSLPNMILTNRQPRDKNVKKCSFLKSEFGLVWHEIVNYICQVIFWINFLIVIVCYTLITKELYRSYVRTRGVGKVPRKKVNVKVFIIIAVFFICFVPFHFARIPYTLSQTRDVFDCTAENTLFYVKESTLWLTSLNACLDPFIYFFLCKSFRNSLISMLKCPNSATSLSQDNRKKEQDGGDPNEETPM
structure (smiles),measurement,setting,value
CCCC(=O)c1cnn(-c2ccc(NC(=O)c3cn(CC(=O)N(C)C)c4cc(C)c(C)cc34)cc2)c1C,metabolised at 20 min,[1],59%
same,metabolised at 20 min,[2],64%
same,solubility,[3],< 10 µg/mL
same,IC50,P2Y purinoceptor 12,31 nM
same,Papp,[4],18.6 ×10⁻⁶ cm/s
"CCCC(=O)c1cnn(-c2ccc(NC(=O)c3cn(CC(=O)N4CCN5CCN(C)C(=O)C5C4)c4ccc(Cl)cc34)cc2)c1C (single isomer, unassigned; 103) [listing 1 of 2 here]",inhibition,Rattus norvegicus [5],inactive
CCCC(=O)c1cnn(-c2ccc(NC(=O)c3cn(CC(=O)N4CCN(Cc5cc(C)on5)CC4)c4ccc(Cl)cc34)cc2)c1C,metabolised at 20 min,[1],87%
same,metabolised at 20 min,[2],31%
same,inhibition in vivo at 10 mg/kg,Rattus norvegicus [6],72%
same,inhibition in vivo at 10 mg/kg,Rattus norvegicus [5],60%
same,IC50,P2Y purinoceptor 12,11 nM
same,Papp,[4],0.6 ×10⁻⁶ cm/s
CCCC(=O)c1cnn(-c2ccc(NC(=O)c3cn(CC(=O)N4CCN5CCN(C)C(=O)C5C4)c4ccc(Cl)cc34)cc2)c1C (racemic),metabolised at 20 min,[1],50%
same,Drug metabolism,Liver microsome [7],40%
same,inhibition (INH),Rattus norvegicus [6],80%
same,inhibition (INH),Rattus norvegicus [5],39%
same,IC50,P2Y purinoceptor 12,8 nM
same,Papp,[4],3.6 ×10⁻⁶ cm/s
CCCC(=O)c1cnn(-c2ccc(NC(=O)c3cn(CC(=O)N4CCN(C)CC4)c4ccc(Cl)cc34)c(C#N)c2)c1C,metabolised at 20 min,[1],61%
same,metabolised at 20 min,[2],18%
same,metabolised at 20 min,[8],8%
same,CLH,Hepatocyte [9],0.143 mL/h
same,Activity,Hepatocyte [10],67%
same,IC50,P2Y purinoceptor 12,48 nM
same,Papp,[4],3.3 ×10⁻⁶ cm/s
"CCCC(=O)c1cnn(-c2ccc(NC(=O)c3cn(CC(=O)N4CCN5CCN(C)C(=O)C5C4)c4ccc(Cl)cc34)cc2)c1C (single isomer, unassigned; 104)",Drug metabolism,Liver microsome [11],47%
same,Drug metabolism,Liver microsome [7],7%
same,inhibition (INH),Rattus norvegicus [5],61%
same,IC50,P2Y purinoceptor 12,12 nM
same,permeability,[4],28 ×10⁻⁷ cm/s
CCCC(=O)c1cnn([C@H]2CC[C@H](NC(=O)c3cn(CC(=O)N4CCN(C)CC4)c4ccc(Cl)cc34)CC2)c1C,metabolised at 20 min,[1],73%
same,metabolised at 20 min,[2],32%
same,metabolised at 20 min,[8],11%
same,CLH,Hepatocyte [9],0.171 mL/h
same,Activity,Hepatocyte [10],64%
same,IC50,P2Y purinoceptor 12,40 nM
same,Papp,[4],0.1 ×10⁻⁶ cm/s
"CCCC(=O)c1cnn(-c2ccc(NC(=O)c3cn(CC(=O)N4CCN5CCN(C)C(=O)C5C4)c4ccc(Cl)cc34)cc2)c1C (single isomer, unassigned; 103) [listing 2 of 2 here]",Drug metabolism,Liver microsome [11],52%
same,Drug metabolism,Liver microsome [7],23%
same,inhibition (INH),Rattus norvegicus [6],46%
same,IC50,P2Y purinoceptor 12,7 nM
same,permeability,[4],32 ×10⁻⁷ cm/s
CC(=O)Oc1cc2c(s1)CCN(C(C(=O)C1CC1)c1ccccc1F)C2 (configuration not stated),ED50,Rattus norvegicus [12],0.46 mg/kg
CCCC(=O)c1cnn(-c2ccc(NC(=O)c3cn(CC(=O)N4CCN(C)CC4)c4ccc(Cl)cc34)cc2)c1C,metabolised at 20 min,[1],36%
same,metabolised at 20 min,[2],14%
same,inhibition in vivo at 10 mg/kg,Rattus norvegicus [6],50%
same,inhibition in vivo at 10 mg/kg,Rattus norvegicus [5],51%
same,inhibition in vivo at 1 mg/kg,Rattus norvegicus [13],53%
same,inhibition in vivo at 3 mg/kg,Rattus norvegicus [14],70%
same,inhibition in vivo at 10 mg/kg,Rattus norvegicus [15],86%
same,IC50,P2Y purinoceptor 12,27 nM
same,Papp,[4],1.6 ×10⁻⁶ cm/s
CCCC(=O)c1cnn(-c2ccc(NC(=O)c3cn(CC(=O)N4CCN(C)CC4)c4ccc(Cl)cc34)nn2)c1C,metabolised at 20 min,[1],29%
same,metabolised at 20 min,[2],11%
same,inhibition in vivo at 10 mg/kg,Rattus norvegicus [5],74%
same,metabolised at 20 min,[8],4%
same,CLH,Hepatocyte [9],0.085 mL/h
same,Activity,Hepatocyte [10],43%
same,ED50,Rattus norvegicus [12],2.75 mg/kg
same,inhibition,Rattus norvegicus [12],Dose-dependent effect
same,inhibition in vivo at 1 mg/kg,Rattus norvegicus [13],75%
same,inhibition in vivo at 3 mg/kg,Rattus norvegicus [14],86%
same,inhibition in vivo at 10 mg/kg,Rattus norvegicus [15],92%
same,Activity,Rattus norvegicus [16],Non-toxic
same,Activity,Rattus norvegicus [17],Non-toxic
same,Activity,Rattus norvegicus [18],Non-toxic
same,Activity,Rattus norvegicus [19],Non-toxic
same,Activity,Canis familiaris [20],Non-toxic
same,Activity,Canis familiaris [21],Non-toxic
same,Activity,Canis familiaris [22],Non-toxic
same,concentration at 4 h,[23],4.2 µM
same,IC50,P2Y purinoceptor 12,17 nM
same,Papp,[4],0.8 ×10⁻⁶ cm/s
same,inhibition in vivo at 30 mg/kg,Rattus norvegicus [24],85%
same,inhibition in vivo at 0.1 mg/kg,Rattus norvegicus [25],37%
same,inhibition in vivo at 0.3 mg/kg,Rattus norvegicus [26],63%
same,Ratio,Rattus norvegicus [27],1.3
